Source: ChEMBL document CHEMBL2146464, “Structure-activity relationship study of nitrosopyrimidines acting as antifungal agents” (Bioorg Med Chem, 2012)
In brackets after ≈: the same amount, converted by molar mass. Activity calls are given as the source filed them. The rule behind the calls is not given here.

Tests used:
[1] = test system: Candida albicans; experiment: Antifungal activity against Candida albicans ATCC 10231 after 48 hrs by NCCLS broth microdilution method; format: functional; details: ATCC 10231, 48 h, read-out: MIC100
Outline: (§1)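 Yeast MIC by NCCLS M27-A3 broth microdilution in RPMI-1640 buffered to pH 7.0 with MOPS. Twofold dilutions of 250–0.98 µg/mL, final DMSO ≤1%. Inoculum 1–5 × 10³ CFU/mL. Incubated at 30 °C in a moist dark chamber. Read visually at 48 h. MIC100 is the lowest concentration with no visible growth versus drug-free control.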

[2] = test system: Candida tropicalis; experiment: Antifungal activity against Candida tropicalis after 48 hrs by NCCLS broth microdilution method; format: functional; details: read-out: MIC100; outline: as §1
[3] = test system: Cryptococcus neoformans; experiment: Antifungal activity against Cryptococcus neoformans ATCC 32264 after 48 hrs by NCCLS broth microdilution method; format: functional; details: ATCC 32264, 48 h, read-out: MIC100; outline: as §1
[4] = test system: Candida tropicalis; experiment: Antifungal activity against Candida tropicalis by microplate reader analysis; format: functional
[5] = test system: Nannizzia gypsea; experiment: Antifungal activity against Microsporum gypseum CCC 115 by NCCLS broth microdilution method; format: functional; details: read-out: MIC100
Outline: (§2)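 MIC by broth microdilution per NCCLS M27-A3/M38-A2 in RPMI-1640 buffered to pH 7.0 with MOPS. Twofold dilutions from 250–0.98 µg/mL, final DMSO ≤1%. Inoculum 1–5 × 10³ CFU/mL. Incubated in a moist dark chamber, 30 °C for Aspergillus and 28–30 °C for dermatophytes. Read visually when control growth allowed. Endpoint is the lowest concentration giving total inhibition of visible growth (MIC100).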

[6] = test system: Trichophyton rubrum; experiment: Antifungal activity against Trichophyton rubrum CCC 110 by NCCLS broth microdilution method; format: functional; details: read-out: MIC100; outline: as §2
[7] = test system: Trichophyton mentagrophytes; experiment: Antifungal activity against Trichophyton mentagrophytes ATCC 9972 by NCCLS broth microdilution method; format: functional; details: read-out: MIC100; outline: as §2
[8] = test system: Candida albicans; experiment: Fungicidal activity against Candida albicans ATCC 10231 after 48 hrs by agar plate dilution method; format: functional; details: ATCC 10231, 48 h
Outline: (§3)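 MFC: after the microdilution MIC, material from each clear well was plated onto RPMI-1640 agar buffered with MOPS. Plates incubated at 30 °C and read after 48 h. MFC is the lowest concentration giving total inhibition of visible growth.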

[9] = test system: Candida tropicalis; experiment: Fungicidal activity against Candida tropicalis after 48 hrs by agar plate dilution method; format: functional; outline: as §3
[10] = test system: Cryptococcus neoformans; experiment: Fungicidal activity against Cryptococcus neoformans ATCC 32264 after 48 hrs by agar plate dilution method; format: functional; details: ATCC 32264, 48 h; outline: as §3
[11] = test system: Nannizzia gypsea; experiment: Fungicidal activity against Microsporum gypseum CCC 115 after 48 hrs by agar plate dilution method; format: functional; details: CCC 115, 48 h; outline: as §3
[12] = test system: Trichophyton rubrum; experiment: Fungicidal activity against Trichophyton rubrum CCC 110 after 48 hrs by agar plate dilution method; format: functional; details: CCC 110, 48 h
Outline: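 Samples from each clear well of the MIC broth microdilution tray were plated onto RPMI-1640 agar buffered with MOPS. That tray had compounds twofold diluted in RPMI (pH 7.0, MOPS) from 250–0.98 µg/mL with inoculum of 1–5 × 10³ CFU/mL, incubated at 28–30 °C for dermatophytes. Plates were incubated at 30 °C and read at 48 h. MFC was taken as the lowest concentration giving total inhibition of visible growth.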

[13] = test system: Trichophyton mentagrophytes; experiment: Fungicidal activity against Trichophyton mentagrophytes ATCC 9972 after 48 hrs by agar plate dilution method; format: functional; details: ATCC 9972, 48 h; outline: as §3
[14] = test system: Aspergillus flavus; experiment: Antifungal activity against Aspergillus flavus ATCC 9170 at 0.98 to 250 ug/mL by NCCLS broth microdilution method; format: functional, organism-based; outline: as §2
[15] = test system: Aspergillus fumigatus; experiment: Antifungal activity against Aspergillus fumigatus ATCC 26934 at 0.98 to 250 ug/mL by NCCLS broth microdilution method; format: functional, organism-based; outline: as §2
[16] = test system: Aspergillus niger; experiment: Antifungal activity against Aspergillus niger ATCC 9029 at 0.98 to 250 ug/mL by NCCLS broth microdilution method; format: functional, organism-based; outline: as §2
[17] = test system: Candida albicans; experiment: Antifungal activity against Candida albicans ATCC 10231 assessed as growth inhibition at 250 ug/mL after 24 hrs by microplate reader analysis; format: functional; details: ATCC 10231, 24 h, read-out: GI
Outline: (§4)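 96-well RPMI-1640 wells with compound at final 250–0.98 µg/mL (DMSO ≤1%). Inoculum 100 µL, 1–5 × 10³ CFU/mL, 200 µL final. Each well includes growth (DMSO, no compound) and sterility controls. % inhibition = 100 − (CTW−SCW)/(GCW−SCW) × 100, run in duplicate.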

[18] = test system: Candida tropicalis; experiment: Antifungal activity against Candida tropicalis assessed as growth inhibition at 250 ug/mL by microplate reader analysis; format: functional; details: read-out: GI
[19] = test system: Cryptococcus neoformans; experiment: Antifungal activity against Cryptococcus neoformans ATCC 32264 assessed as growth inhibition at 250 ug/mL after 48 hrs by microplate reader analysis; format: functional; details: ATCC 32264, 48 h, read-out: GI
Outline: (§5)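 Microplate growth-inhibition assay in RPMI-1640, compound at final 250–0.98 µg/mL (DMSO ≤1%). Inoculum 1–5 × 10³ CFU/mL. Sterility and DMSO growth controls included. Percent inhibition is computed from blank-corrected OD relative to the growth control, tested in duplicate.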

[20] = test system: Candida albicans; experiment: Antifungal activity against Candida albicans ATCC 10231 assessed as growth inhibition at 125 ug/mL after 24 hrs by microplate reader analysis; format: functional; details: ATCC 10231, 24 h, read-out: GI; outline: as §4
[21] = test system: Candida tropicalis; experiment: Antifungal activity against Candida tropicalis assessed as growth inhibition at 125 ug/mL by microplate reader analysis; format: functional; details: read-out: GI
[22] = test system: Cryptococcus neoformans; experiment: Antifungal activity against Cryptococcus neoformans ATCC 32264 assessed as growth inhibition at 125 ug/mL after 48 hrs by microplate reader analysis; format: functional; details: ATCC 32264, 48 h, read-out: GI; outline: as §5
[23] = test system: Candida albicans; experiment: Antifungal activity against Candida albicans ATCC 10231 assessed as growth inhibition at 62.5 ug/mL after 24 hrs by microplate reader analysis; format: functional; details: ATCC 10231, 24 h, read-out: GI; outline: as §4
[24] = test system: Candida tropicalis; experiment: Antifungal activity against Candida tropicalis assessed as growth inhibition at 62.5 ug/mL by microplate reader analysis; format: functional; details: read-out: GI
[25] = test system: Cryptococcus neoformans; experiment: Antifungal activity against Cryptococcus neoformans ATCC 32264 assessed as growth inhibition at 62.5 ug/mL after 48 hrs by microplate reader analysis; format: functional; details: ATCC 32264, 48 h, read-out: GI; outline: as §5
[26] = test system: Candida albicans; experiment: Antifungal activity against Candida albicans ATCC 10231 assessed as growth inhibition at 31.25 ug/mL after 24 hrs by microplate reader analysis; format: functional; details: ATCC 10231, 24 h, read-out: GI; outline: as §4
[27] = test system: Candida tropicalis; experiment: Antifungal activity against Candida tropicalis assessed as growth inhibition at 31.25 ug/mL by microplate reader analysis; format: functional; details: read-out: GI
[28] = test system: Cryptococcus neoformans; experiment: Antifungal activity against Cryptococcus neoformans ATCC 32264 assessed as growth inhibition at 31.25 ug/mL after 48 hrs by microplate reader analysis; format: functional; details: ATCC 32264, 48 h, read-out: GI; outline: as §5
[29] = test system: Candida albicans; experiment: Antifungal activity against Candida albicans ATCC 10231 assessed as growth inhibition at 15.6 ug/mL after 24 hrs by microplate reader analysis; format: functional; details: ATCC 10231, 24 h, read-out: GI; outline: as §4
[30] = test system: Candida tropicalis; experiment: Antifungal activity against Candida tropicalis assessed as growth inhibition at 15.6 ug/mL by microplate reader analysis; format: functional; details: read-out: GI
[31] = test system: Cryptococcus neoformans; experiment: Antifungal activity against Cryptococcus neoformans ATCC 32264 assessed as growth inhibition at 15.6 ug/mL after 48 hrs by microplate reader analysis; format: functional; details: ATCC 32264, 48 h, read-out: GI; outline: as §5
[32] = test system: Candida albicans; experiment: Antifungal activity against Candida albicans ATCC 10231 assessed as growth inhibition at 7.8 ug/mL after 24 hrs by microplate reader analysis; format: functional; details: ATCC 10231, 24 h, read-out: GI; outline: as §4
[33] = test system: Candida tropicalis; experiment: Antifungal activity against Candida tropicalis assessed as growth inhibition at 7.8 ug/mL by microplate reader analysis; format: functional; details: read-out: GI
[34] = test system: Cryptococcus neoformans; experiment: Antifungal activity against Cryptococcus neoformans ATCC 32264 assessed as growth inhibition at 7.8 ug/mL after 48 hrs by microplate reader analysis; format: functional; details: ATCC 32264, 48 h, read-out: GI; outline: as §5
[35] = test system: Candida albicans; experiment: Antifungal activity against Candida albicans ATCC 10231 assessed as growth inhibition at 3.9 ug/mL after 24 hrs by microplate reader analysis; format: functional; details: ATCC 10231, 24 h, read-out: GI; outline: as §4
[36] = test system: Candida tropicalis; experiment: Antifungal activity against Candida tropicalis assessed as growth inhibition at 3.9 ug/mL by microplate reader analysis; format: functional; details: read-out: GI
[37] = test system: Cryptococcus neoformans; experiment: Antifungal activity against Cryptococcus neoformans ATCC 32264 assessed as growth inhibition at 3.9 ug/mL after 48 hrs by microplate reader analysis; format: functional; details: ATCC 32264, 48 h, read-out: GI; outline: as §5
[38] = test system: Candida albicans; experiment: Antifungal activity against Candida albicans ATCC 10231 after 24 hrs by microplate reader analysis; format: functional; details: ATCC 10231, 24 h; outline: as §4
[39] = Acute toxicity in bony fish assessed as mortality at 35 ug/mL after 96 hrs; details: actinopterygii; read-out: Activity
Outline: (§6)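 Guppy (Poecilia reticulata) acute static exposure: 10 fish per concentration in 2 L wide-mouthed jars holding the test solution. Compounds were added from […] to give the final concentrations. Dead fish were counted and removed every 24 h, with general condition noted; percentage mortality was scored at 96 h. Two experiments, each in triplicate.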

[40] = Acute toxicity in bony fish assessed as mortality at 5 ug/mL after 96 hrs; details: actinopterygii; read-out: Activity; outline: as §6
[41] = test system: Cryptococcus neoformans; experiment: Antifungal activity against Cryptococcus neoformans ATCC 32264 after 48 hrs by microplate reader analysis; format: functional; details: ATCC 32264, 48 h; outline: as §5

Q: Which results are given for `COc1nc(N)c(N=O)c(Nc2ccccc2)n1`?
A: MIC [1]: 31.2 µg/mL (≈ 127 µM); MIC [2]: 31.2 µg/mL (≈ 127 µM); MIC [3]: 15.6 µg/mL (≈ 63.6 µM); MIC50 [4]: 7.8 µg/mL (≈ 31.8 µM); MIC [5]: 62.5 µg/mL (≈ 255 µM); MIC [6]: 125 µg/mL (≈ 510 µM); MIC [7]: 125 µg/mL (≈ 510 µM); MFC [8]: 31.2 µg/mL (≈ 127 µM); MFC [9]: 31.2 µg/mL (≈ 127 µM); MFC [10]: 62.5 µg/mL (≈ 255 µM); MFC [11]: 62.5 µg/mL (≈ 255 µM); MFC [12]: 250 µg/mL (≈ 1020 µM); MFC [13]: 250 µg/mL (≈ 1020 µM); Activity [14]: inactive; Activity [15]: inactive; Activity [16]: inactive; inhibition of growth at 250 µg/mL [17]: 100%; inhibition of growth at 250 µg/mL [18]: 100%; inhibition of growth at 250 µg/mL [19]: 100%; inhibition of growth at 125 µg/mL [20]: 100%; inhibition of growth at 125 µg/mL [21]: 100%; inhibition of growth at 125 µg/mL [22]: 100%; inhibition of growth at 62.5 µg/mL [23]: 100%; inhibition of growth at 62.5 µg/mL [24]: 100%; inhibition of growth at 62.5 µg/mL [25]: 100%; inhibition of growth at 31.25 µg/mL [26]: 100%; inhibition of growth at 31.25 µg/mL [27]: 100%; inhibition of growth at 31.25 µg/mL [28]: 100%; inhibition of growth at 15.6 µg/mL [29]: 98.1%; inhibition of growth at 15.6 µg/mL [30]: 88.2%; inhibition of growth at 15.6 µg/mL [31]: 100%; inhibition of growth at 7.8 µg/mL [32]: 85%; inhibition of growth at 7.8 µg/mL [33]: 87.2%; inhibition of growth at 7.8 µg/mL [34]: 91.2%; inhibition of growth at 3.9 µg/mL [35]: 4.7%; inhibition of growth at 3.9 µg/mL [36]: 4.1%; inhibition of growth at 3.9 µg/mL [37]: 76.2%; MIC50 [38]: 7.8 µg/mL (≈ 31.8 µM); mortality at 96 h, 35 ug/mL [39]: 0%; mortality at 96 h, 5 ug/mL [40]: 0%; MIC50 [41]: 1.95 µg/mL (≈ 7.95 µM)
